Reference: ChEMBL document CHEMBL1177840, “Trifluoromethyl-promoted homocamptothecins: synthesis and biological activity” (Eur J Med Chem, 2010)
Active and inactive are the calls of the source. The rule behind the calls is not given here.

Key:
LoVo = experiment: Cytotoxicity against human LoVo cells after 3 days by MTT assay
A549 = experiment: Cytotoxicity against human A549 cells after 3 days by MTT assay; conditions: A549, 3 days
MDA-MB-435 = experiment: Cytotoxicity against human MDA-MB-435 cells after 3 days by MTT assay; conditions: MDA-MB-435, 3 days
Mus musculus [1] = experiment: Toxicity in C57BL/6 mouse at 0.5 mg/kg, ip qd for 5 days; type: organism-based; parameters: dose 0.5 mg/kg, route intraperitoneal; conditions: in vivo, 120 h
[2] = tested on: Lewis lung carcinoma cell line; experiment: Antitumor activity against mouse LLC transplanted in C57BL/6 mouse assessed as tumor growth inhibition at 0.5 mg/kg, ip qd for 5 days; type: functional; conditions: 120 h, route intraperitoneal
In short: (§1)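 Male C57BL/6 mice (18–20 g) received Lewis lung carcinoma cells subcutaneously in the right axilla. Starting 3 days after implantation, they were dosed i.p. once daily for 5 consecutive days; controls received normal saline. Tumors were excised and weighed on day 14 post-implantation. Growth inhibition was calculated from the average tumor weight of the test group versus the control group.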

[3] = tested on: Lewis lung carcinoma cell line; experiment: Antitumor activity against mouse LLC transplanted in C57BL/6 mouse assessed as tumor weight at 0.5 mg/kg, ip qd for 5 days (RVb = 1.8 +/- 0.47 g); type: functional; conditions: route intraperitoneal
In short: as §1

Mus musculus [4] = experiment: Toxicity in C57BL/6 mouse assessed as body weight at 0.5 mg/kg, ip qd for 5 days ( RVb = 19.06 +/- 1.35 g); type: organism-based; parameters: dose 0.5 mg/kg, route intraperitoneal; conditions: in vivo, 120 h
[5] = biological target: T1, Topoisomerase I (Bos taurus) (UniProt Q2HPH0); experiment: Inhibition of calf thymus topoisomerase 1-mediated relaxation of supercoiled pBR322 by agarose gel electrophoresis
T1 sequence (whole entry): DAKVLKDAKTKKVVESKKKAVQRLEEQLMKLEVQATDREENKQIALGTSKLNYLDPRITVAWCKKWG
In short: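 Reactions incubated 15 min at 37 °C, then stopped with SDS (0.5% final). After loading buffer was added, products were separated on 0.8% agarose in TAE buffer for 40 min at 120 V. Gels were stained with ethidium bromide at room temperature and photographed under UV transillumination.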

| SMILES | IC50 (LoVo) | IC50 (A549) | IC50 (MDA-MB-435) | Activity (Mus musculus [1]) | inhibition in vivo at 0.5 mg/kg [2] | Activity [3] | Activity (Mus musculus [4]) | inhibition [5] |
| --- | --- | --- | --- | --- | --- | --- | --- | --- |
| CCC1(O)CC(=O)OCc2c1cc1n(c2=O)Cc2c-1nc1ccc(O)cc1c2C (centres undefined) | 7.09 µM | 9.89 µM | 3.39 µM |  |  |  |  |  |
| CCC1(O)CC(=O)OCc2c1cc1n(c2=O)Cc2c-1nc1cccc(OC)c1c2C (centres undefined) | 5.47 µM | 10.9 µM | 7.73 µM | Non-toxic | 23.2% | 1.38 g | 19.77 g |  |
| CCC1(O)CC(=O)OCc2c1cc1n(c2=O)Cc2c-1nc1ccc(C(F)(F)F)cc1c2C (centres undefined) | > 225 µM | > 225 µM | > 225 µM |  |  |  |  |  |
| CCC1(O)CC(=O)OCc2c1cc1n(c2=O)Cc2c-1nc1ccccc1c2C (centres undefined) | 1.16 µM | 0.468 µM | 3.88 µM | Non-toxic | 41.2% | 1.06 g | 18.8 g | Active |
| CCC1(O)CC(=O)OCc2c1cc1n(c2=O)Cc2c-1nc1ccc(OC)cc1c2C (centres undefined) | 1.32 µM | 3.52 µM | 2.61 µM |  |  |  |  |  |
| CCC1(O)CC(=O)OCc2c1cc1n(c2=O)Cc2c-1nc1ccc(Br)cc1c2C (centres undefined) | 2.31 µM | 29.1 µM | 30.9 µM |  |  |  |  |  |
| CCC1(O)CC(=O)OCc2c1cc1n(c2=O)Cc2c-1nc1ccc(Br)cc1c2C(F)(F)F (racemic) | 13.3 µM | 27.9 µM | 11 µM |  |  |  |  |  |
| CCC1(O)CC(=O)OCc2c1cc1n(c2=O)Cc2c-1nc1ccccc1c2C(F)(F)F (racemic) | 1.29 µM | 0.313 µM | 2.33 µM | Non-toxic | 45.6% | 0.98 g | 19.16 g | Active |
| CCC1(O)CC(=O)OCc2c1cc1n(c2=O)Cc2c-1nc1ccc(C(F)(F)F)cc1c2C(F)(F)F (racemic) | 22.9 µM | 20.3 µM | 5.32 µM |  |  |  |  |  |
| CCC1(O)CC(=O)OCc2c1cc1n(c2=O)Cc2c-1nc1ccc(OC)cc1c2C(F)(F)F (racemic) | 14.6 µM | 0.832 µM | 21.4 µM |  |  |  |  |  |
| CCC1(O)CC(=O)OCc2c1cc1n(c2=O)Cc2c-1nc1ccc(O)cc1c2C(F)(F)F (racemic) | 4.01 µM | 16.2 µM | 11.2 µM |  |  |  |  |  |
| CCC1(O)CC(=O)OCc2c1cc1n(c2=O)Cc2c-1nc1cccc(OC)c1c2C(F)(F)F (racemic) | 3.43 µM | 5.13 µM | 2.87 µM |  |  |  |  |  |
| CC[C@@]1(O)C(=O)OCc2c1cc1n(c2=O)Cc2cc3c(CN(C)C)c(O)ccc3nc2-1 [TOPOTECAN] |  |  |  | Non-toxic | 47.5% | 0.94 g | 19.24 g |  |
